BP data for 2 molecules are collected here from ChEMBL document CHEMBL1121378, “Lipophilic and hydrophilic esters of 4-acetyl-2-(2-hydroxyethyl)-5,6-bis(4-chlorophenyl)-2H-pyridazin-3-one as antihypertensive agents” (1980).

What all share (format): functional
Experiment [1] has as its system Rattus norvegicus. Kind of experiment: Antihypertensive activity in spontaneously hypertensive rats was measured as average blood pressure at 17 mg/kg, p.o. after 24 hours of postdose-1. Conditions: route oral. In outline:
(§1)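 SHR model with two successive doses, designated dose 1 and dose 2. Group-average blood pressure in mmHg was recorded before dosing and at 4 h and 24 h after each dose. The route is oral unless marked intra-arterial or subcutaneous. A table footnote marks doses that gave no significant lowering at 4 or 24 h postdose.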

Experiment [2] concerns Rattus norvegicus. Kind of experiment: Antihypertensive activity in spontaneously hypertensive rats was measured as average blood pressure at 50 mg/kg, p.o. before predose. The following applies: route oral. In a few lines:
(§2)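 Spontaneously hypertensive rats dosed orally twice. Average blood pressure (mmHg) recorded before dosing and at 4 h and 24 h after the first dose and after the second dose. Postdose values checked for significant lowering against predose.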

Experiment [3] deals with Rattus norvegicus. Kind of experiment: Antihypertensive activity in spontaneously hypertensive rats was measured as average blood pressure at 17 mg/kg, p.o. before predose. Conditions: route oral. In a few lines: as §1
For experiment [4], the system named is Rattus norvegicus. Kind of experiment: Antihypertensive activity in spontaneously hypertensive rats was measured as average blood pressure at 50 mg/kg, p.o. after 4 hours of postdose-1. The following applies: route oral. In a few lines: as §2
Experiment [5] has as its system Rattus norvegicus. Kind of experiment: Antihypertensive activity in spontaneously hypertensive rats was measured as average blood pressure at 17 mg/kg, p.o. after 4 hours of postdose-2. The following applies: route oral. In a few lines:
as §1

Experiment [6] deals with Rattus norvegicus. Kind of experiment: Antihypertensive activity in spontaneously hypertensive rats was measured as average blood pressure at 17 mg/kg, p.o. after 24 hours of postdose-2. Conditions: route oral. In a few lines: as §1
In experiment [7] the test system is Rattus norvegicus. Kind of experiment: Antihypertensive activity in spontaneously hypertensive rats was measured as average blood pressure at 17 mg/kg, p.o. after 4 hours of postdose-1. Conditions: route oral. In outline: as §1
The test system of experiment [8] is Rattus norvegicus. Kind of experiment: Antihypertensive activity in spontaneously hypertensive rats was measured as average blood pressure at 50 mg/kg, p.o. after 24 hours of postdose-1. The following applies: route oral. In a few lines: as §2
Experiment [9] deals with Rattus norvegicus. Kind of experiment: Antihypertensive activity in spontaneously hypertensive rats was measured as average blood pressure at 12 mg/kg, p.o. before predose. Conditions: route oral. In a few lines:
as §1

Experiment [10] concerns Rattus norvegicus. Kind of experiment: Antihypertensive activity in spontaneously hypertensive rats was measured as average blood pressure at 4 mg/kg, p.o. after 4 hours of postdose-2. The following applies: route oral. In a few lines: as §1
Experiment [11] concerns Rattus norvegicus. Kind of experiment: Antihypertensive activity in spontaneously hypertensive rats was measured as average blood pressure at 12 mg/kg, p.o. after 24 hours of postdose-2. Conditions: route oral. In a few lines: as §1
The subject of experiment [12] is Rattus norvegicus. Kind of experiment: Antihypertensive activity in spontaneously hypertensive rats was measured as average blood pressure at 12 mg/kg, p.o. after 4 hours of postdose-2. Conditions: route oral. In a few lines: as §1
Experiment [13] has as its system Rattus norvegicus. Kind of experiment: Antihypertensive activity in spontaneously hypertensive rats was measured as average blood pressure at 100 mg/kg, p.o. before predose. Conditions: route oral. In a few lines: as §1
In experiment [14] the test system is Rattus norvegicus. Kind of experiment: Antihypertensive activity in spontaneously hypertensive rats was measured as average blood pressure at 4 mg/kg, po before predose. In outline:
as §1

Experiment [15] deals with Rattus norvegicus. Kind of experiment: Antihypertensive activity in spontaneously hypertensive rats was measured as average blood pressure at 4 mg/kg, p.o. after 24 hours of postdose-2. The following applies: route oral. In a few lines: as §1
The subject of experiment [16] is Rattus norvegicus. Kind of experiment: Antihypertensive activity in spontaneously hypertensive rats was measured as average blood pressure at 100 mg/kg, p.o. after 24 hours of postdose-2. The following applies: route oral. In outline:
as §1

For experiment [17], the system named is Rattus norvegicus. Kind of experiment: Antihypertensive activity in spontaneously hypertensive rats was measured as average blood pressure at 100 mg/kg, p.o. after 24 hours of postdose-1. The following applies: route oral. In a few lines: as §1
Experiment [18] concerns Rattus norvegicus. Kind of experiment: Antihypertensive activity in spontaneously hypertensive rats was measured as average blood pressure at 100 mg/kg, p.o. after 4 hours of postdose-1. The following applies: route oral. In outline: as §1
Experiment [19] relates to Rattus norvegicus. Kind of experiment: Antihypertensive activity in spontaneously hypertensive rats was measured as average blood pressure at 12 mg/kg, p.o. after 4 hours of postdose-1. Conditions: route oral. In a few lines:
as §1

The test system of experiment [20] is Rattus norvegicus. Kind of experiment: Antihypertensive activity in spontaneously hypertensive rats was measured as average blood pressure at 4 mg/kg, po after 24 hours of postdose-1. In a few lines: as §1
The subject of experiment [21] is Rattus norvegicus. Kind of experiment: Antihypertensive activity in spontaneously hypertensive rats was measured as average blood pressure at 12 mg/kg, p.o. after 24 hours of postdose-1. The following applies: route oral. In outline:
as §1

Experiment [22] relates to Rattus norvegicus. Kind of experiment: Antihypertensive activity in spontaneously hypertensive rats was measured as average blood pressure at 4 mg/kg, p.o. after 4 hours of postdose-1. Conditions: route oral. In outline: as §1
Experiment [23] relates to Rattus norvegicus. Kind of experiment: Antihypertensive activity in spontaneously hypertensive rats was measured as average blood pressure at 100 mg/kg, p.o. after 4 hours of postdose-2. The following applies: route oral. In a few lines:
as §1

For the molecule `Br.Br.CC(=O)c1c(-c2ccc(Cl)cc2)c(-c2ccc(Cl)cc2)nn(CCOC(=O)C(N)CCCCN)c1=O` (stereo not drawn), the BP is listed as 162 mmHg in the experiment with Rattus norvegicus [1]; 231 mmHg with Rattus norvegicus [2]; 189 mmHg in the experiment with Rattus norvegicus [3]; 179 mmHg in the experiment on Rattus norvegicus [4]; 143 mmHg with Rattus norvegicus [5]; 175 mmHg in the experiment with Rattus norvegicus [6]. Further, the BP in the experiment on Rattus norvegicus [7] is given as 165 mmHg; in the experiment with Rattus norvegicus [8], 173 mmHg.

On to `CC(=O)c1c(-c2ccc(Cl)cc2)c(-c2ccc(Cl)cc2)nn(CCOC(=O)CN)c1=O.Cl`, for which the BP in the experiment on Rattus norvegicus [9] came to 199 mmHg; with Rattus norvegicus [10] it was 161 mmHg; in the experiment on Rattus norvegicus [11] it was 164 mmHg; in the experiment on Rattus norvegicus [12] it was 153 mmHg; with Rattus norvegicus [13], 178 mmHg; in the experiment with Rattus norvegicus [14], 184 mmHg. The BP in the experiment on Rattus norvegicus [15] is on record as 175 mmHg; in the experiment on Rattus norvegicus [16], 166 mmHg; with Rattus norvegicus [17] it was 131 mmHg; in the experiment on Rattus norvegicus [18] it was 138 mmHg; with Rattus norvegicus [19], 164 mmHg; in the experiment on Rattus norvegicus [20], 189 mmHg. The values for the BP in the experiment with Rattus norvegicus [21], in the experiment on Rattus norvegicus [22] and in the experiment with Rattus norvegicus [23] were 161 mmHg, 162 mmHg and 124 mmHg, respectively.
